Bioassay records as filed in PubChem.
EBV gp42 block = EBV gp42 inhibition. inhibition, % (tested at 21.74 µM). AID 1085. 220,000 compounds, 0.42% hits. Fluorescence polarization binding assay, mP read-out; in the data active = inhibition above about 50%
Target sequence (Q1HVG2 whole entry, looked up): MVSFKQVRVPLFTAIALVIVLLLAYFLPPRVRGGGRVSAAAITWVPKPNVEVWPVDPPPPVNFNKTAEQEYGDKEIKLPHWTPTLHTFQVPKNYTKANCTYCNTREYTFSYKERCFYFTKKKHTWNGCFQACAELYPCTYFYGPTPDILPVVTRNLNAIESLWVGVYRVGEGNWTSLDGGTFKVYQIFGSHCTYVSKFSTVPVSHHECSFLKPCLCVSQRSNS
ZTA counter = blocks Epstein-Barr virus ZTA, an EBNA-1 counter-screen; 320,000 compounds, 0.15% hits; inhibition, % at 11 µM; ZTA-DNA binding, fluorescence polarization; in the data active = inhibition above about 33%
core dimer inh = HCV core protein dimerization inhibition; TR-FRET GST/Flag-core106 dimerization, 1536-well; inhibition, % at 5 µM; 300,000 compounds, 0.33% hits; AID 1899;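 active = inhibition above the mean of all tested compounds plus 3 SD, set per screening campaign, cut at about 45% in these data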
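Assay system – GST-tagged and Flag-tagged HCV core protein residues 1-106 · Quantity – core106 proteins, GST 13.5 nM and Flag 17 nM · Benchmarks – unlabelled core106 and no-GST-core106 wells · Read-out basis – percent inhibition of core106 dimerization signal · Detection – time-resolved FRET, ex 340 nm, em 617 and 671 nm · Schedule – 4 h at 22.5 °C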
GPR7 antag = antagonists of human GPR7 (neuropeptides B/W receptor 1). inhibition, % at 4.4 µM. AID 1861. P48145. 290,000 compounds, 1.1% hits. GPR7-expressing cells, fluorescence antagonist assay; in the data active = inhibition above about 16%, passing the limit was not always enough;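 also: cells stimulated with the agonist NPW; 0% = agonist with vehicle and 100% = vehicle without agonist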
Target sequence (P48145 whole entry, looked up): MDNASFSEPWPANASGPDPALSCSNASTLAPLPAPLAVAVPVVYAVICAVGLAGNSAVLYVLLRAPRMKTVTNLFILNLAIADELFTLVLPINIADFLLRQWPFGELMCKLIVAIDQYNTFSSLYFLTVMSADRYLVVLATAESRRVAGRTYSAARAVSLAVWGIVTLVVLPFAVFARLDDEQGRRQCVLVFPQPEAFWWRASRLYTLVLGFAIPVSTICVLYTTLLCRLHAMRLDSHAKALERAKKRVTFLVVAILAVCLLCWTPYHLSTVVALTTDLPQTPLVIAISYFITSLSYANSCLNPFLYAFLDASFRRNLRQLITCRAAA
NS3 helicase inh = inhibitors of Hepatitis C virus NS3 helicase | NS3 helicase DNA unwinding, Cy5 molecular beacon fluorescence | AID 1800 | inhibition, % at 10.9 µM | 290,000 compounds, 0.56% hits;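 active = inhibition above the mean of all tested compounds plus 3 SD, set per campaign, cut at about 35% in these data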;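 also: 0% = DMSO wells and 100% = thioflavine S control wells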
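Measured by: Cy5 fluorescence, 0 and 60 min reads / Assay system: NS3 helicase fragment of HCV / Control set: low DMSO, high thioflavine S at 110 µM / Times: 1 h reaction at 25 °C, ATP-initiated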
EBNA-1 inh = blocks EBNA-1 binding to DNA | EBNA-1 DNA binding, fluorescence polarization | inhibition, % at 14.8 µM | 300,000 compounds, 0.34% hits | AID 1950; in the data active = inhibition above about 28%
Active calls of the source: *. Sampled rows, rich in hits. Any-hit rate of the full collection: about 2.3%.

What do the screens show for `Cn1cc(/C=C2\SC(=O)NC2=S)c2ccccc21`?
EBV gp42 block: 72*; ZTA counter: 5; core dimer inh: -5; GPR7 antag: -7; NS3 helicase inh: 17; EBNA-1 inh: -4

Results for CC(C)(CCl)C(=O)Nc1ccc(OC(F)(F)F)cc1 ?
EBV gp42 block: 61*; ZTA counter: 6; core dimer inh: -4; GPR7 antag: -2; NS3 helicase inh: -9; EBNA-1 inh: 3

What do the screens show for `C[n+]1c2n(c3ccccc31)N=C(c1cc(C(C)(C)C)c(O)c(C(C)(C)C)c1)CS2`?
EBV gp42 block: -3; ZTA counter: 8; core dimer inh: 0; GPR7 antag: 70*; NS3 helicase inh: -43; EBNA-1 inh: 4

Results for S=C(NCc1ccccc1)N1CCN(c2cccc(Cl)c2)CC1 ?
EBV gp42 block: -2; ZTA counter: 7; core dimer inh: 2; GPR7 antag: 32*; NS3 helicase inh: 1; EBNA-1 inh: -2

Results for Cc1ccc(-c2cccc(OC(=O)c3ccccc3F)c2)cc1 ?
EBV gp42 block: -3; ZTA counter: -17; core dimer inh: 0; GPR7 antag: -12; NS3 helicase inh: 7; EBNA-1 inh: -9

How did Cc1cc(-c2csc(NC(=O)c3ccc(=O)[nH]c3)n2)c(C)n1Cc1ccco1 do in these assays?
EBV gp42 block: 49; ZTA counter: -14; core dimer inh: 49*; GPR7 antag: 7; NS3 helicase inh: 20; EBNA-1 inh: -1

Results for Cc1cc(NS(=O)(=O)c2ccc(NC(=S)Nc3ccc(Cl)cc3C)cc2)no1 ?
EBV gp42 block: -14; ZTA counter: -1; core dimer inh: -1; GPR7 antag: -14; NS3 helicase inh: 4; EBNA-1 inh: 10

How did CCOc1ccc(OCCC(=O)OC(C)C(=O)Nc2ccc(C(C)=O)cc2)cc1 (centres undefined) do in these assays?
ZTA counter: -12; core dimer inh: -3; GPR7 antag: 7; NS3 helicase inh: -3; EBNA-1 inh: -4

What do the screens show for `COc1cccc(NC(=O)C2CCCN2C(=O)NC2CCCCC2)c1` (centres undefined)?
ZTA counter: 8; core dimer inh: 8; GPR7 antag: -9; NS3 helicase inh: 9; EBNA-1 inh: 6

What do the screens show for `CCCOc1ccc(C(=O)CCC(=O)NNC(=O)Cn2nc(C)cc2C)cc1`?
ZTA counter: -1; core dimer inh: -7; EBNA-1 inh: -5

Results for CN(C)c1ccc(C(=O)/C=C/c2ccc(Br)cc2)cc1 ?
EBV gp42 block: -36; ZTA counter: 1; core dimer inh: 1; GPR7 antag: 18; NS3 helicase inh: -4; EBNA-1 inh: 3

How did COc1ccc(/C=C2\SC(=O)NC2=S)cc1OC do in these assays?
EBV gp42 block: 15; ZTA counter: -4; core dimer inh: -7; GPR7 antag: 6; NS3 helicase inh: 5; EBNA-1 inh: -5

Results for COc1ccc(NC(=O)c2c3c(nc4ccccc24)CCC3)cc1S(=O)(=O)N1CCOCC1 ?
EBV gp42 block: 37; ZTA counter: -11; core dimer inh: 78*; GPR7 antag: -7; NS3 helicase inh: 9; EBNA-1 inh: 1

What do the screens show for `CCOC(=O)c1cc2n(c1/N=C/N(C)C)-c1ccccc1C2=O`?
EBV gp42 block: 151*; ZTA counter: 2; core dimer inh: -9; GPR7 antag: 1; NS3 helicase inh: 4; EBNA-1 inh: 7

Results for Cc1ccc(NC(=O)CN(C)C(=O)C(Sc2ccccc2)c2ccccc2)cc1 (centres undefined) ?
ZTA counter: 9

How did CC(C)(C)NC(=O)c1ccc(Sc2ccccc2)c([N+](=O)[O-])c1 do in these assays?
EBV gp42 block: -5; ZTA counter: -23; core dimer inh: 7; GPR7 antag: -3; NS3 helicase inh: -7; EBNA-1 inh: -15

What do the screens show for `Cn1cc(SCC(=O)NC2CCCCC2)c2ccccc21`?
ZTA counter: -9; core dimer inh: 1; GPR7 antag: 2; NS3 helicase inh: -3; EBNA-1 inh: 6

How did Cn1c(-c2ccc(C=O)s2)nc2c3ccccc3c3ccccc3c21 do in these assays?
EBV gp42 block: 94*; ZTA counter: -5; core dimer inh: -58; GPR7 antag: 5; NS3 helicase inh: 12; EBNA-1 inh: 15

What do the screens show for `COc1ccc(CC(=O)NCC2CCCN(Cc3ccccc3Cl)C2)cc1` (centres undefined)?
GPR7 antag: -10; NS3 helicase inh: -7

Results for CC(=O)Nc1ccc(N=Cc2c(O)c(C(=O)Nc3ccccc3)cc3ccccc23)cc1 ?
EBV gp42 block: 136*; ZTA counter: 9; core dimer inh: 13; GPR7 antag: -2; NS3 helicase inh: 7; EBNA-1 inh: 14

How did CCOC(=O)c1cc(-c2ccccc2)sc1NC(=O)COC(=O)c1cccc(S(N)(=O)=O)c1 do in these assays?
EBV gp42 block: -5; ZTA counter: 19; core dimer inh: 34; GPR7 antag: 2; NS3 helicase inh: 1; EBNA-1 inh: 77*

Results for CCOc1ccc(NC(=O)/C(C#N)=C/c2ccc(N3CCCC3)c(C)c2)cc1 ?
EBV gp42 block: 94*; ZTA counter: 17; core dimer inh: -34; GPR7 antag: -13; NS3 helicase inh: 8; EBNA-1 inh: 26

How did CSc1ncccc1C(=O)Nc1ccc(OC(F)(F)F)cc1 do in these assays?
EBV gp42 block: -9; ZTA counter: -8; core dimer inh: -2; GPR7 antag: 8; NS3 helicase inh: -12; EBNA-1 inh: -11

Results for CCOC(=O)c1ccc(N2CCN(c3ccc(F)cc3)CC2)c(NC(=O)Nc2cccc(OC)c2)c1 ?
EBV gp42 block: 4; ZTA counter: -6; core dimer inh: 20; GPR7 antag: -9; NS3 helicase inh: 13; EBNA-1 inh: 82*

How did CCOc1cc(CNCCc2ccc(S(N)(=O)=O)cc2)ccc1OCc1ccc(Cl)cc1 do in these assays?
EBV gp42 block: -17; ZTA counter: 0; core dimer inh: -14; GPR7 antag: 51*; NS3 helicase inh: -91; EBNA-1 inh: 8

Results for COc1ccccc1OCCn1cc(/C=C(\C#N)C(=O)NCc2cccs2)c2ccccc21 ?
EBV gp42 block: -23; ZTA counter: 8; core dimer inh: 24; GPR7 antag: 0; NS3 helicase inh: 5; EBNA-1 inh: 6

What do the screens show for `CCCCn1nc(C(=O)Nc2cc(C(F)(F)F)ccc2N2CCOCC2)ccc1=O`?
ZTA counter: -21
